Tests used:
SNB-19 = test: Antiproliferative activity against human SNB-19 cells assessed as cell growth inhibition at 10 uM incubated for 48 hrs by sulforhodamine B assay relative to control; format: functional
Procedure, shortened: (§1)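 NCI-60 single-dose screen at 10^-5 M. Cells grown in RPMI 1640 with 5% FBS and 2 mM L-glutamine, plated at 5,000–40,000 cells/well, and preincubated 24 h. Drug (DMSO stock) added and incubated 48 h at 37 °C, 5% CO2. Adherent cells fixed with cold TCA, stained with 0.4% SRB in 1% acetic acid, dye solubilized in 10 mM trizma base, A515 read. Percent growth taken against time-zero and untreated control.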

KM12 = test: Antiproliferative activity against human KM12 cells assessed as cell growth inhibition at 10 uM incubated for 48 hrs by sulforhodamine B assay relative to control; format: functional; procedure, shortened: as §1
SK-OV-3 = test: Antiproliferative activity against human SK-OV-3 cells assessed as cell growth inhibition at 10 uM incubated for 48 hrs by sulforhodamine B assay relative to control; format: functional; procedure, shortened: as §1
SK-MEL-28 = test: Antiproliferative activity against human SK-MEL-28 cells assessed as cell growth inhibition at 10 uM incubated for 48 hrs by sulforhodamine B assay relative to control; format: functional; procedure, shortened: as §1
MDA-MB-468 = test: Antiproliferative activity against human MDA-MB-468 cells assessed as cell growth inhibition at 10 uM incubated for 48 hrs by sulforhodamine B assay relative to control; format: functional; procedure, shortened: as §1
RXF 393 = test: Antiproliferative activity against human RXF 393 cells assessed as cell growth inhibition at 10 uM incubated for 48 hrs by sulforhodamine B assay relative to control; format: functional; procedure, shortened: as §1
HL-60 = test: Antiproliferative activity against human HL-60 cells assessed as cell growth inhibition at 10 uM incubated for 48 hrs by sulforhodamine B assay relative to control; format: functional
Procedure, shortened: (§2)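 NCI-60 one-dose prescreen at 10^-5 M. Cells grown in RPMI 1640 with 5% FBS and 2 mM glutamine, preincubated 24 h, then exposed 48 h at 37 °C. Adherent lines TCA-fixed, SRB-stained, A515 read. Growth percent relative to time-zero and control; negative values mean cell kill.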

MDA-MB-435 = test: Antiproliferative activity against human MDA-MB-435 cells assessed as cell growth inhibition at 10 uM incubated for 48 hrs by sulforhodamine B assay relative to control; format: functional; procedure, shortened: as §1
SNB-75 = test: Antiproliferative activity against human SNB-75 cells assessed as cell growth inhibition at 10 uM incubated for 48 hrs by sulforhodamine B assay relative to control; format: functional; procedure, shortened: as §1
TK-10 = test: Antiproliferative activity against human TK-10 cells assessed as cell growth inhibition at 10 uM incubated for 48 hrs by sulforhodamine B assay relative to control; format: functional; procedure, shortened: as §1
UACC-257 = test: Antiproliferative activity against human UACC-257 cells assessed as cell growth inhibition at 10 uM incubated for 48 hrs by sulforhodamine B assay relative to control; format: functional; procedure, shortened: as §1
T47D = test: Antiproliferative activity against human T47D cells assessed as cell growth inhibition at 10 uM incubated for 48 hrs by sulforhodamine B assay relative to control; format: functional; procedure, shortened: as §1
HCT-15 = test: Antiproliferative activity against human HCT-15 cells assessed as cell growth inhibition at 10 uM incubated for 48 hrs by sulforhodamine B assay relative to control; format: functional; procedure, shortened: as §2
A549 = test: Antiproliferative activity against human A549 cells assessed as cell growth inhibition at 10 uM incubated for 48 hrs by sulforhodamine B assay relative to control; format: functional
Procedure, shortened: (§3)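 Single-dose NCI-60 prescreen at 10^-5 M. Cells in RPMI 1640 with 5% FBS and 2 mM L-glutamine, seeded 5,000–40,000 cells/well with 24 h preincubation, then drug exposure for 48 h at 37 °C under 5% CO2. Growth read by SRB staining of TCA-fixed cells at 515 nm against time-zero and untreated controls. Negative growth values denote cell kill.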

COLO 205 = test: Antiproliferative activity against human COLO 205 cells assessed as cell growth inhibition at 10 uM incubated for 48 hrs by sulforhodamine B assay relative to control; format: functional; procedure, shortened: as §3
BT-549 = test: Antiproliferative activity against human BT-549 cells assessed as cell growth inhibition at 10 uM incubated for 48 hrs by sulforhodamine B assay relative to control; format: functional; procedure, shortened: as §3
OVCAR-5 = test: Antiproliferative activity against human OVCAR-5 cells assessed as cell growth inhibition at 10 uM incubated for 48 hrs by sulforhodamine B assay relative to control; format: functional; procedure, shortened: as §1
HT-29 = test: Antiproliferative activity against human HT-29 cells assessed as cell growth inhibition at 10 uM incubated for 48 hrs by sulforhodamine B assay relative to control; format: functional; procedure, shortened: as §1
NCI-H460 = test: Antiproliferative activity against human NCI-H460 cells assessed as cell growth inhibition at 10 uM incubated for 48 hrs by sulforhodamine B assay relative to control; format: functional; procedure, shortened: as §1
NCI-H322M = test: Antiproliferative activity against human NCI-H322M cells assessed as cell growth inhibition at 10 uM incubated for 48 hrs by sulforhodamine B assay relative to control; format: functional; procedure, shortened: as §1
K562 = test: Antiproliferative activity against human K562 cells assessed as cell growth inhibition at 10 uM incubated for 48 hrs by sulforhodamine B assay relative to control; format: functional; procedure, shortened: as §1
OVCAR-4 = test: Antiproliferative activity against human OVCAR-4 cells assessed as cell growth inhibition at 10 uM incubated for 48 hrs by sulforhodamine B assay relative to control; format: functional; procedure, shortened: as §1
UACC-62 = test: Antiproliferative activity against human UACC-62 cells assessed as cell growth inhibition at 10 uM incubated for 48 hrs by sulforhodamine B assay relative to control; format: functional; procedure, shortened: as §1
OVCAR-8 = test: Antiproliferative activity against human OVCAR-8 cells assessed as cell growth inhibition at 10 uM incubated for 48 hrs by sulforhodamine B assay relative to control; format: functional; procedure, shortened: as §1
NCI-H226 = test: Antiproliferative activity against human NCI-H226 cells assessed as cell growth inhibition at 10 uM incubated for 48 hrs by sulforhodamine B assay relative to control; format: functional; procedure, shortened: as §1
DU-145 = test: Antiproliferative activity against human DU-145 cells assessed as cell growth inhibition at 10 uM incubated for 48 hrs by sulforhodamine B assay relative to control; format: functional; procedure, shortened: as §2
HOP-62 = test: Antiproliferative activity against human HOP-62 cells assessed as cell growth inhibition at 10 uM incubated for 48 hrs by sulforhodamine B assay relative to control; format: functional; procedure, shortened: as §2
Malme-3M = test: Antiproliferative activity against human Malme-3M cells assessed as cell growth inhibition at 10 uM incubated for 48 hrs by sulforhodamine B assay relative to control; format: functional; procedure, shortened: as §1
CAKI-1 = test: Antiproliferative activity against human CAKI-1 cells assessed as cell growth inhibition at 10 uM incubated for 48 hrs by sulforhodamine B assay relative to control; format: functional; procedure, shortened: as §3
HCC 2998 = test: Antiproliferative activity against human HCC 2998 cells assessed as cell growth inhibition at 10 uM incubated for 48 hrs by sulforhodamine B assay relative to control; format: functional; procedure, shortened: as §2
Calf thymus DNA = test: Binding affinity to calf thymus DNA assessed as quenching constant at temperature of 298 K by fluorescence spectroscopic method; format: nucleic-acid assay; details: Bos taurus
SN12C = test: Growth inhibition against human SN12C cells incubated for 48 hrs by sulforhodamine B assay; format: functional
SK-MEL-2 = test: Antiproliferative activity against human SK-MEL-2 cells assessed as cell growth at 0.0001 M incubated for 48 hrs by SRB assay relative to control; format: functional; details: read-out: Activity

Structure (SMILES)	inhibition at 10 µM (SNB-19) [%]	inhibition at 10 µM (KM12) [%]	inhibition at 10 µM (MDA-MB-468) [%]	inhibition at 10 µM (RXF 393) [%]	inhibition at 10 µM (HL-60) [%]	inhibition at 10 µM (MDA-MB-435) [%]	inhibition at 10 µM (SNB-75) [%]	inhibition at 10 µM (T47D) [%]	inhibition at 10 µM (HCT-15) [%]	inhibition at 10 µM (A549) [%]	inhibition at 10 µM (COLO 205) [%]	inhibition at 10 µM (BT-549) [%]	inhibition at 10 µM (OVCAR-5) [%]	inhibition at 10 µM (HT-29) [%]	inhibition at 10 µM (NCI-H460) [%]	inhibition at 10 µM (OVCAR-4) [%]	inhibition at 10 µM (UACC-62) [%]	inhibition at 10 µM (OVCAR-8) [%]	inhibition at 10 µM (NCI-H226) [%]	inhibition at 10 µM (DU-145) [%]	also measured
c1ccc(-c2cn3ccnc3c(-c3ccc4ncn(C5CCCCC5)c4c3)n2)cc1	22.9	49	54.4	45	67.1	28.7	44.4	-11.1	51.6	33.3	20.7	57.1	7.87	48.3	37.8	34.5	65.7	63.9	33.9	29.3	inhibition at 10 µM (SK-OV-3): 7.52%; inhibition at 10 µM (SK-MEL-28): 18%; inhibition at 10 µM (TK-10): 2.26%; inhibition at 10 µM (UACC-257): 5.22%; inhibition at 10 µM (NCI-H322M): 5.25%; inhibition at 10 µM (K562): 70.6%
c1cn2cc(-c3ccc4c(c3)ncn4C3CCCCC3)nc(-c3ccc4ncn(C5CCCCC5)c4c3)c2n1	10.6	30.6	14.9	37.4	30	7.38	24.8	44.7	35.6	25.3	6.71	27.7	1.44	58.2	11.9		29.3	42.6	18.8	8.72	inhibition at 10 µM (HOP-62): 16.8%; inhibition at 10 µM (UACC-257): 14.9%; inhibition at 10 µM (Malme-3M): 5.14%; inhibition at 10 µM (CAKI-1): 15.9%; inhibition at 10 µM (K562): 38.5%; inhibition at 10 µM (HCC 2998): 15.5%
c1ccc2c(-c3cn4ccnc4c(-c4ccc5ncn(C6CCCCC6)c5c4)n3)cccc2c1	9.08	11.1	10.4		38.9		16.5	41.3	4.46					4.11	3.61	19.7	16.7		9.45	5.1	inhibition at 10 µM (HOP-62): 19.6%; inhibition at 10 µM (CAKI-1): 25.1%; inhibition at 10 µM (NCI-H322M): 4.74%; inhibition at 10 µM (K562): 30.9%; inhibition at 10 µM (HCC 2998): 2.23%
COc1ccc(-c2cn3ccnc3c(-c3ccc4ncn(C5CCCCC5)c4c3)n2)cc1	68.4	83.2	97.4	-8.48	98.6	-18.6	-26.3	-8.6	78.8	68.6	-8.01	68.9	58.8	92.5	91.1	46.4	65.2	71.2	35.9	81.8	inhibition at 10 µM (SK-OV-3): 74.3%; inhibition at 10 µM (SK-MEL-28): 47.7%; Kq (Calf thymus DNA): 4.65 10^12/M/s; GI50 (SN12C): 2.11 µM; inhibition at 10 µM (TK-10): 18.5%; inhibition at 10 µM (UACC-257): 26.3%; growth at 100 µM (SK-MEL-2): 3%; inhibition at 10 µM (NCI-H322M): 31.5%; inhibition at 10 µM (K562): 92%; inhibition at 10 µM (HCC 2998): 62.6%
CCc1ccc(-c2cn3ccnc3c(-c3ccc4ncn(Cc5ccccc5)c4c3)n2)cc1	20.9	45.7	17.2	30.7	39.6	50.9	29.3	94.8	74.7	45.4	34.2	15.9	14.9	68.8	42	35.1	24.9	30.8	1.48	19.1	inhibition at 10 µM (SK-OV-3): 0.55%; inhibition at 10 µM (SK-MEL-28): 19.1%; inhibition at 10 µM (HOP-62): 17.9%; inhibition at 10 µM (TK-10): 15.5%; inhibition at 10 µM (CAKI-1): 47.9%; inhibition at 10 µM (NCI-H322M): 0.89%; inhibition at 10 µM (HCC 2998): 25.2%
c1cn2cc(-c3ccc4ncn(C5CCCCC5)c4c3)nc(-c3ccc4ncn(C5CCCCC5)c4c3)c2n1	41.2	63.5	31.4	16.8	51	60.2	25.4	54.9	57.1	57.6	22.4	38.3	7.18	71.9	53	22.8	51.9	59.5	46.7	46.3	inhibition at 10 µM (SK-OV-3): 14.8%; inhibition at 10 µM (SK-MEL-28): 24.4%; inhibition at 10 µM (HOP-62): 42.6%; inhibition at 10 µM (TK-10): 14.4%; inhibition at 10 µM (UACC-257): 35.5%; inhibition at 10 µM (Malme-3M): 7.04%; inhibition at 10 µM (CAKI-1): 54.6%; inhibition at 10 µM (NCI-H322M): 39.1%; inhibition at 10 µM (K562): 69.8%; inhibition at 10 µM (HCC 2998): 17.7%
Cc1cccc(-c2cn3ccnc3c(-c3ccc4ncn(Cc5ccccc5)c4c3)n2)c1	2.58	22.1	16.6	2.01	18.2	0.94	21.7	86	35.2	14.9	11.3		6.64	42	10.1	19.3	2.46	11.5	1.18	14.2	inhibition at 10 µM (HOP-62): 9.68%; inhibition at 10 µM (CAKI-1): 24.8%
